For experiment [1], the target named is T1, ABHD16A (WT and S355A mutant) (Homo sapiens, UniProt O95870).
T1 sequence (O95870 1-558): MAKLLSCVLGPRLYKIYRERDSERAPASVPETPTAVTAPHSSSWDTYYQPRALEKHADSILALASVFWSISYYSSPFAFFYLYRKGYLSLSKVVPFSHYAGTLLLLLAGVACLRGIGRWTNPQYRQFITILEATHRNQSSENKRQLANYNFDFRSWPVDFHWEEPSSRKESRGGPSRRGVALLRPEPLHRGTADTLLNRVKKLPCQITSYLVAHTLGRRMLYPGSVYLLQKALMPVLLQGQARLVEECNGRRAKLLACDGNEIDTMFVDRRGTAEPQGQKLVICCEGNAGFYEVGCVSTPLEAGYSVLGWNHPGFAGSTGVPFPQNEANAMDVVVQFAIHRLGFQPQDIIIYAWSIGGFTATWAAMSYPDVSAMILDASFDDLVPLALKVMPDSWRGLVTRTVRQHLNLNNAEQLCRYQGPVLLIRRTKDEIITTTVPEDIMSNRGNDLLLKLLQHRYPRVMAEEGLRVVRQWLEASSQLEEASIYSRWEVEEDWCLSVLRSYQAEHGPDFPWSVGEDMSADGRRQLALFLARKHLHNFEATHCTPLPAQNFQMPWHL
The experiment is described as follows: activity-dependent labeling of ABHD16A in transfected HEK293T cell lysates. Type of experiment: binding. Conditions: 0.2 µM, 30 min, 37 °C.

Experiment [2] addresses T2, ABHD16A (Homo sapiens, UniProt O95870).
T2 sequence (O95870 1-558): T1 sequence (O95870 1-558)
The experiment is described as follows: PS substrate. The experiment is classed as biochemical. Conditions: 95% interval for the reported IC50 value, human ABHD16A PS lipase activity.

Experiment [3] addresses T2, ABHD16A. The experiment is described as follows: biochemical. Type of experiment: binding.
The next experiment deals with T3, mouse ABHD16A (Mus musculus, UniProt Q9Z1Q2).
T3 sequence (Q9Z1Q2 1-558): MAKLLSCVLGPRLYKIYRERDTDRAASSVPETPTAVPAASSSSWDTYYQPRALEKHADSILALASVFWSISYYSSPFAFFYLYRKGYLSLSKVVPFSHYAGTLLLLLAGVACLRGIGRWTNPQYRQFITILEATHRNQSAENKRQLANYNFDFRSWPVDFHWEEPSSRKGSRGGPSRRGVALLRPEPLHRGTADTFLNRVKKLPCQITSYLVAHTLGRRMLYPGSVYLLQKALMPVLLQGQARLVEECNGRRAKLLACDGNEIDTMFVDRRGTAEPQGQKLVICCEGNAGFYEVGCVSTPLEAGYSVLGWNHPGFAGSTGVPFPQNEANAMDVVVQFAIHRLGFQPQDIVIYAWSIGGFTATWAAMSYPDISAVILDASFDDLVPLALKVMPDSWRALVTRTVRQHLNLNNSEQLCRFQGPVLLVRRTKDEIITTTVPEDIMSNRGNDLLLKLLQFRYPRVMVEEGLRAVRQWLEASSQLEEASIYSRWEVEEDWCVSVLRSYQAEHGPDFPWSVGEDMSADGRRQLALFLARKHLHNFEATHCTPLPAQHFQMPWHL
The experiment is described as follows: competitive gel-based ABPP, mouse ABHD16A-transfected HEK293T proteome. Type of experiment: binding.

Experiment [4] concerns the target T2, ABHD16A. Description: competitive gel-based ABPP, K562 cells treated in situ. Conditions: in situ IC50 for ABHD16A, 4 h treatment, 37 °C. Type of experiment: cell-based.
Experiment [5] deals with T2, ABHD16A. The experiment is described as follows: ABPP-SILAC of serine hydrolase activities in COLO205 cells treated in situ. Type of experiment: cell-based. Conditions: 1 μM, 4 h, 37 °C.
The subject of experiment [6] is additional off-targets (serine hydrolase activities). The description is as above. The experiment is classed as cell-based, human. Conditions: 1 μM, 4 h, 37 °C.
For another experiment, the system named is COLO205 cells. Description: LC-MS-based lipid profiling of treated cells. The experiment is classed as cell-based, human. Conditions: COLO205, 1 μM, 4 h. An outline of the steps: (§1)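 Cells grown in RPMI 1640 with 10% FCS and penicillin-streptomycin. 3 x 10^6 cells washed, then exposed to test compound (1 μM) or DMSO for 4 h at 37 °C, 5% CO2, in serum-free, phenol red-free RPMI. Media and cells extracted with 2:1 CHCl3:MeOH plus internal standards. Lipids quantified by LC-MS MRM (ESI) as peak area versus unnatural internal standard, normalized to cell number.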

For experiment [7], the system named is PS lipase activity of human LCLs. Description: PS lipase activity of membrane proteomes of lymphoblast cell lines. The experiment is classed as biochemical. Conditions: 1 µM, 30 min, 37 °C; all LCL samples. An outline of the steps: (§2)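 Membrane proteome (20 μg) incubated with 100 μM lipid substrate in PBS (100 μL), shaking, […] for 30 min. Quenched with 2:1 CHCl3:MeOH and internal standard, then extracted twice. Product quantified by LC-QTOF-MS, ESI negative mode, as peak area relative to internal standard. Non-enzymatic rate from heat-denatured proteome (95 °C, 15 min) subtracted.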

Experiment [8] relates to human lymphoblast cell lines (LCLs). The experiment is described as follows: targeted LC-MS analysis of lyso-PS in LCLs. The experiment is classed as cell-based. Conditions: 1 μM, 4 h. The gist of the method:
as §1

Experiment [9] has as its target T2, ABHD16A. The experiment is described as follows: gel-based ABPP of LCLs treated in situ. Type of experiment: cell-based. Conditions: 1 µM, 4 h in situ.
Experiment [10] concerns PS lipase activity of mouse peritoneal macrophages. Description: PS lipase activity of membrane proteomes of peritoneal macrophages. Conditions: vehicle- and LPS-stimulated macrophages; 1 µM, 30 min, 37 °C. Type of experiment: biochemical. An outline of the steps: as §2
The subject of experiment [11] is thioglycollate-elicited mouse peritoneal macrophages. Description: cellular and secreted lyso-PS of thioglycollate-elicited peritoneal macrophages. Type of experiment: cell-based. Conditions: 4 h. The gist of the method:
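Thioglycollate-elicited peritoneal macrophages from wild-type, ABHD12−/− or ABHD16A−/− mice. 2 x 10^6 cells plated and adhered 2 h at 37 °C. Washed, then test compound (1 μM) or DMSO given for 4 h in serum-free, phenol red-free RPMI. LPS 5 μg/mL in PBS for 7 h. Media (4 mL) and cells extracted with CHCl3:MeOH. Lipids quantified by LC-MS MRM against internal standards, normalized to cell number.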

Experiment [12] has the same test system. Description: secreted cytokines of thioglycollate-elicited peritoneal macrophages. Type of experiment: cell-based. Conditions: 4 h. The gist of the method:
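Peritoneal macrophages elicited by thioglycollate from wild-type, ABHD12−/− or ABHD16A−/− mice. 2 x 10^6 cells allowed to adhere 2 h, then washed. Test compound (1 μM) or DMSO applied for 4 h in serum-free, phenol red-free RPMI, then LPS (5 μg/mL, 7 h, in PBS). Cytokines measured in 0.5 mL harvested medium by mouse single-analyte ELISA.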

The next experiment concerns ABHD12. Conditions: read-out: IC50, competitive ABPP; brain serine hydrolases; cited from earlier work.
The subject of a further experiment is ABHD16A/BAT5. Conditions: read-out: IC50, competitive ABPP; uncharacterized 60 kDa membrane enzyme tentatively identified as ABHD16A/BAT5; cited from earlier work.
The mark [13] stands for this setting: ABHD12−/− macrophages, pre-treatment 1 μM.
Setting [14] is: ABHD16A−/− macrophages, basal or LPS stimulation, 1 µM.
Where [15] appears, read: wild-type macrophages, pre-treatment 1 μM, LPS 5 μg/mL, 7 h.

SMILES strings stand for the structures.

On to `CCCCCCCCCCCCCC1OC(=O)/C1=C\CCCC(=O)NCCCCCNC(=O)c1ccc(-c2c3ccc(=[N+](C)C)cc-3oc3cc(N(C)C)ccc23)c(C(=O)[O-])c1` (centres unmarked) [WHP01], for which the “labeling of ABHD16A by fluorescent probe” value in experiment [1] is given as “labeled WT-ABHD16A but not the catalytic serine S355A mutant”.
In the case of `CCCCCCCCCCCCCC1OC(=O)/C1=C\CCCCC(N)=O` (centres unmarked) [KC01], the IC50 (in general, the concentration needed to halve the response being measured) against ABHD16A [2] was 0.069 to 0.105 µM; against ABHD16A [3], 0.2 to 0.5 µM; on mouse ABHD16A, 0.2 to 0.5 µM; at ABHD16A [4] it was roughly 0.3 µM. For the same compound, the “light:heavy ratio for ABHD16A (ABPP-SILAC)” value at ABHD16A [5] is listed as 0.02. For the same compound, the “partial inhibition of a handful of additional off-targets (ABPP-SILAC)” value in experiment [6] was 50–80%. Further, the “cellular lyso-PSs versus DMSO-treated control cells” value in the experiment with COLO205 cells was “significant reductions”. Also, in the experiment on COLO205 cells, the “other lipids (PSs, PCs, PEs, lyso-PCs, lyso-PEs, MAGs)” value was “No changes”. For the same compound, the “secreted lyso-PSs (18:1 and 18:0)” value with COLO205 cells (serum-free media) is “decreased”. For the same compound, in experiment [7], the “PS lipase activity of LCL membrane proteomes” value is “inhibited”. Further, in experiment [8] (PHARC subject-derived LCL), the “secreted lyso-PSs of the ABHD12-null LCL” value is recorded as “significantly lowered”. Further, the “cellular lyso-PSs of LCLs” value in experiment [8] (all LCLs) is reported as “decreased cellular lyso-PSs”. In addition, the “inhibition of ABHD16A in LCLs by gel-based ABPP” value against ABHD16A [9] was “confirmed inhibition”. Moreover, the “PS lipase activity of macrophage membrane proteomes” value in [10] was “blocked”. Besides, the “LPS-induced increases in lyso-PSs” value in experiment [11] (setting [13]) is on record as “blocked”. For the same compound, the “cellular or secreted lyso-PS and other measured lipids” value in [11] (setting [14]) is recorded as “no changes”. The “basal and LPS-induced increases in cellular and secreted lyso-PSs” value in [11] (setting [15]) was “reduced”. Besides, the “LPS-induced increases in cytokine secretion” value in experiment [12] (setting [13]) is on record as “blocked”. Besides, the “secreted proinflammatory cytokines (IL-6 and TNF-α)” value in [12] (setting [14]) is “no changes”. Moreover, the LPS-induced cytokine release result in experiment [12] (setting [15]) is reported as “significantly blunted”.
For `CCCCCCCCCCC[C@@H](C[C@@H]1OC(=O)[C@H]1CCCCCC)OC(=O)[C@H](CC(C)C)NC=O` [THL, tetrahydrolipstatin], the 50% inhibitory concentration (IC50) with ABHD12 and with ABHD16A/BAT5 was roughly 0.1 µM in each case.

These data come from paper PMC4301979 (Nature chemical biology, 2015).
